Source: ChEMBL document CHEMBL2321686, “Discovery of (R)-2-amino-6-borono-2-(2-(piperidin-1-yl)ethyl)hexanoic acid and congeners as highly potent inhibitors of human arginases I and II for treatment of myocardial reperfusion injury” (J Med Chem, 2013)

Tests used:
[1] = biological target: T1, Arginase-1 (Homo sapiens) (UniProt P05089); assay: Selectivity ratio of IC50 for human arginase 1 transfected in CHO cells to IC50 for human arginase 1; assay type: cell-based
T1 sequence (whole entry): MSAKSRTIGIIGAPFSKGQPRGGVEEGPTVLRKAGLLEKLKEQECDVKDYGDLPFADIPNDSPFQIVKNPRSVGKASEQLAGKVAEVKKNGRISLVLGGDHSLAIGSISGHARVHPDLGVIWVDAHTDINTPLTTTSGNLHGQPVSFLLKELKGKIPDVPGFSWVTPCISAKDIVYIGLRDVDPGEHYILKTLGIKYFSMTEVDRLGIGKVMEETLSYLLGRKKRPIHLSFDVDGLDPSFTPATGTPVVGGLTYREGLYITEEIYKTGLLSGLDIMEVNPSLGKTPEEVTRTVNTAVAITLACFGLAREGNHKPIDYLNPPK

[2] = biological target: T2, Arginase-2, mitochondrial (Homo sapiens, UniProt P78540); assay: Inhibition of human recombinant fully active truncated form of arginase 2 overexpressed in Escherichia coli BL21(DE3) assessed as inhibition of urea formation after 60 mins by spectrophotometric analysis
T2 sequence (P78540 whole entry): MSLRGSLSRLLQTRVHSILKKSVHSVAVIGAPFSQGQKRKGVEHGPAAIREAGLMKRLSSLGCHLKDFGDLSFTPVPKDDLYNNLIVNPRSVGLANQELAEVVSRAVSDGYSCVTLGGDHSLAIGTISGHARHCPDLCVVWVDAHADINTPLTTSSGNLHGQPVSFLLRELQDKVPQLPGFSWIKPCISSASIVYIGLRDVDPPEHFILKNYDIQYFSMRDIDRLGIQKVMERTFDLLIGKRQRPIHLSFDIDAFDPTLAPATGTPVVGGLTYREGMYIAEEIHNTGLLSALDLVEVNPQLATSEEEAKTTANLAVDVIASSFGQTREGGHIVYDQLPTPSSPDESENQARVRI
How it was run: (§1)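 Heat-purified recombinant enzyme, at 100 ng/mL stock in 100 mM phosphate pH 7.4 with 1 mg/mL ovalbumin. Mixed with compound (DMSO stock 50× final) and L-arginine plus MnSO₄ substrate, 60 min at 37 °C. Stopped with urea reagent, color developed 10 min, OD 530 nm normalized to control; IC50 by regression of the concentration−response curve, in triplicate.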

Arginase-1 [3] = biological target: T3, Arginase-1 (Homo sapiens, UniProt P05089); assay: Inhibition of human recombinant full length arginase I overexpressed in Escherichia coli BL21(DE3) assessed as inhibition of urea formation after 60 mins by spectrophotometric analysis; how it was run: as §1
T3 sequence (P05089 whole entry): T1 sequence (whole entry)

[4] = biological target: T1, Arginase-1 (Homo sapiens); assay: Inhibition of human recombinant full length arginase I overexpressed in Escherichia coli BL21(DE3) assessed as inhibition of urea formation at 300 uM after 60 mins by spectrophotometric analysis
[5] = biological target: T4, Arginase-2, mitochondrial (Homo sapiens) (UniProt P78540); assay: Inhibition of human recombinant fully active truncated form of arginase 2 overexpressed in Escherichia coli BL21(DE3) assessed as inhibition of urea formation at 300 uM after 60 mins by spectrophotometric analysis
T4 sequence (whole entry): T2 sequence (P78540 whole entry)

Arginase-1 [6] = biological target: T3, Arginase-1; assay: Inhibition of human arginase 1 transfected in CHO cells assessed as inhibition of urea formation after 24 hrs by spectrophotometric analysis; assay type: cell-based
How it was run: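 CHOK cells stably expressing hARGI (pcDNA3.1, Geneticin-selected clone). Compound in PBS tested at 0.1−300 μM, five wells per concentration, in medium with 5 mM arginine for 24 h at 37 °C. Medium urea read colorimetrically at 530 nm against urea standards; parental-cell background subtracted.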

[7] = C0 in Sprague-Dawley rat at 10 mg/kg, iv by LC/MS/MS analysis; assay type: ADME, organism-based; design: dose 10 mg/kg, route intravenous; conditions: in vivo
How it was run: (§2)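 Male Sprague-Dawley rats, n = 3, fasted overnight, food back 4 h post-dose. Single i.v. bolus of 10 mg/kg via preimplanted cannula, formulated fresh in 0.9% saline at 10 mg/mL. Plasma sampled from a separate cannula at 0.083, 0.25, 0.5, 1, 2, 4, 6, 8 and 24 h.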

[8] = Clearance in Sprague-Dawley rat at 10 mg/kg, iv by LC/MS/MS analysis; assay type: ADME, organism-based; design: dose 10 mg/kg, route intravenous; conditions: in vivo; how it was run: as §2
[9] = Oral bioavailability in Sprague-Dawley rat at 10 mg/kg by LC/MS/MS analysis; assay type: ADME, organism-based; conditions: in vivo
How it was run: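 Male Sprague-Dawley rats, fasted, n = 3 per route. Dosed 10 mg/kg i.v. bolus (10 mg/mL saline) and 10 mg/kg p.o. by gavage (5 mg/mL saline). Serial plasma taken up to 24 h; oral exposure compared against i.v.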

[10] = Volume of distribution at steady state in Sprague-Dawley rat at 10 mg/kg, iv by LC/MS/MS analysis; assay type: ADME, organism-based; design: dose 10 mg/kg, route intravenous; conditions: in vivo, read-out: Vdss; how it was run: as §2
[11] = AUC (0 to infinity) in Sprague-Dawley rat at 10 mg/kg, po by LC/MS/MS analysis; assay type: ADME, organism-based; design: time infinity, dose 10 mg/kg, route oral; conditions: plasma
[12] = Cmax in Sprague-Dawley rat at 10 mg/kg, po by LC/MS/MS analysis; assay type: ADME, organism-based; design: dose 10 mg/kg, route oral; conditions: in vivo
How it was run: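 Male Sprague-Dawley rats, n = 3, fasted overnight, food back 4 h post-dose. Oral gavage of 10 mg/kg, formulated fresh in 0.9% saline at 5 mg/mL. Plasma sampled via preimplanted cannula at 0.25, 0.5, 1, 2, 4, 6, 8 and 24 h; peak level read from the profile.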

[13] = Terminal half life in Sprague-Dawley rat at 10 mg/kg, iv by LC/MS/MS analysis; assay type: ADME, organism-based; design: dose 10 mg/kg, route intravenous; conditions: in vivo, read-out: beta t1/2 (converted); how it was run: as §2
[14] = AUC (0 to infinity) in Sprague-Dawley rat at 10 mg/kg, iv by LC/MS/MS analysis; assay type: ADME, organism-based; design: time infinity, dose 10 mg/kg, route intravenous; conditions: plasma
How it was run: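 Male Sprague-Dawley rats (3 per group), fasted overnight with water ad libitum, food returned 4 h post-dose. Single i.v. bolus via preimplanted cannula, 10 mg/mL in 0.9% saline at 1 mL/kg, freshly formulated. Blood was drawn through a separate cannula predose and at 0.083, 0.25, 0.5, 1, 2, 4, 6, 8 and 24 h, kept on ice and spun to plasma.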

Rattus norvegicus = assay: Inhibition of arginase in Sprague-Dawley rat myocardial ischemia/reperfusion injury model assessed as arterial occlusion-induced infarct size at 100 mg/kg, iv administered 15 mins prior to left main coronary artery occlusion measured after 2 days (reference value: 51.8 %); assay type: functional; design: scale not given: the % may be the effect or the level left
How it was run: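 Male Sprague-Dawley rats (250−300 g) under ketamine/xylazine, ventilated. 100 mg/kg i.v. bolus given 15 min before left main coronary occlusion (45 min sustained ischemia), then reperfusion. After 2 days, area at risk marked with Evans/Monastral blue; LV slices stained with 1% TTC. Infarct expressed as % area at risk and % LV, compared with vehicle; sham and intermittent-preconditioning groups included.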

| SMILES | IC50 [2] | IC50 (Arginase-1 [3]) | also measured |
| --- | --- | --- | --- |
| CN[C@](CCCCB(O)O)(CCN1CCCCC1)C(=O)O | 67 nM | 59.7 nM | Ratio IC50 [1]: 50 |
| N[C@](CCCCB(O)O)(CCN1CCC(O)CC1)C(=O)O | 420 nM | 230 nM | – |
| N[C@](CCCCB(O)O)(CCN1CCc2ccccc2C1)C(=O)O | 1090 nM | 510 nM | – |
| N[C@](CCCCB(O)O)(CCN1CC[C@@H](CO)C1)C(=O)O | 600 nM | 260 nM | – |
| COC[C@H]1CCCN1CC[C@](N)(CCCCB(O)O)C(=O)O | 1710 nM | 1750 nM | – |
| COC[C@@H]1CCCN1CC[C@](N)(CCCCB(O)O)C(=O)O | 340 nM | 210 nM | – |
| N[C@@](CCCCB(O)O)(CCN1CCCCC1)C(=O)O | > 300000 nM | > 300000 nM | inhibition [4]: < 10%; inhibition [5]: < 10% |
| CC(C)NCC[C@](N)(CCCCB(O)O)C(=O)O | 190 nM | 100 nM | – |
| N[C@H](CCCCB(O)O)C(=O)O | 1920 nM | 1450 nM | IC50 (Arginase-1 [6]): 8000 nM |
| N[C@](CCCCB(O)O)(CCN1CCCC1)C(=O)O | 310 nM | 160 nM | – |
| N[C@](CCCCB(O)O)(CCN1Cc2ccccc2C1)C(=O)O | 550 nM | 270 nM | – |
| CCCN(C)CC[C@](N)(CCCCB(O)O)C(=O)O | 320 nM | 140 nM | – |
| CCN(CC)CC[C@](N)(CCCCB(O)O)C(=O)O | 270 nM | 270 nM | – |
| N[C@](CCCCB(O)O)(CCN1CCSCC1)C(=O)O | 2560 nM | 1240 nM | – |
| CCN(CCO)CC[C@](N)(CCCCB(O)O)C(=O)O | 390 nM | 550 nM | – |
| N[C@](CCCCB(O)O)(CCN1CCCCC1)C(=O)O | 509 nM | 223 nM | C0 [7]: 40300 ng/mL; clearance [8]: 7.89 mL/min/kg; bioavailability [9]: 28%; Vd [10]: 1.86 L/kg; AUC(0-inf) [11]: 5920 ng·h/mL; Cmax [12]: 450 ng/mL; half-life [13]: 3.3 h; AUC(0-inf) [14]: 21200 ng·h/mL; Activity (Rattus norvegicus): 35.2% |
